In ChEMBL document CHEMBL3585304, “Synthesis and evaluation of tamoxifen derivatives with a long alkyl side chain as selective estrogen receptor down-regulators” (Bioorg Med Chem, 2015) one finds inhibition and IC50 data, which are given here for 11 compounds.

Active and inactive are the calls of the source. The rule behind the calls is not given here.

The test system of assay [1] is MCF7. As to the kind of experiment: Reduction in endogenous ERalpha expression in human MCF7 cells at 10 uM after 6 hrs by Western blot analysis. Format: functional, cell-based. A digest of the protocol: (§1)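 MCF-7 cells exposed to compounds (10 µM shown for the chain-length series) for 6 h. Cells lysed in 1% SDS, 0.1 M Tris–HCl pH 7.0, 10% glycerol and boiled 10 min. Protein measured by BCA, and equal amounts run on SDS–PAGE, transferred to PVDF and immunoblotted for endogenous ERα.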

In assay [2] the test system is MCF7. Briefly: Reduction in endogenous ERalpha expression in human MCF7 cells after 6 hrs by Western blot analysis. Format: functional, cell-based. A digest of the protocol: as §1
In the next assay the target is T1, Estrogen receptor (Homo sapiens, UniProt P03372).
T1 sequence (P03372 whole entry): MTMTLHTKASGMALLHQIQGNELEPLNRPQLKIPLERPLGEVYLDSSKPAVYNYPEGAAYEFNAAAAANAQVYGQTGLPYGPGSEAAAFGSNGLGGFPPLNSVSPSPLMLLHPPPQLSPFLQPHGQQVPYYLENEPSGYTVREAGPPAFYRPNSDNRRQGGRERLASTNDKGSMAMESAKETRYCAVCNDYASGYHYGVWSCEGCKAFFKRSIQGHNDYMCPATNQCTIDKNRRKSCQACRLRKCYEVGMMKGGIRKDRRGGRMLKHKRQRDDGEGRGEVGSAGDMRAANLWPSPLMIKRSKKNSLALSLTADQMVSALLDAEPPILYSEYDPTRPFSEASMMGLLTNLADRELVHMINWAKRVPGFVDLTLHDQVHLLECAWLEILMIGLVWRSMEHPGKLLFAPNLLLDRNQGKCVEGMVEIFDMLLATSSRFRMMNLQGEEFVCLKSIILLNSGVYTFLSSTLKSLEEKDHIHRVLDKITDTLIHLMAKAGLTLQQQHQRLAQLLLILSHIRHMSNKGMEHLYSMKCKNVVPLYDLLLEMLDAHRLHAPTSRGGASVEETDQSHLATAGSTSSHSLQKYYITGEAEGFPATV
Briefly: Inhibition of ERalpha (unknown origin) by fluorescence polarization-based competition binding assay. For orientation: Polarisation of emitted light reports the rotation of a fluorescent probe.

For assay [3], the system named is MCF7. Briefly: Reduction in endogenous ERalpha expression in human MCF7 cells at 0.1 to 1 uM after 6 hrs by Western blot analysis in presence of 10 uM MG132 proteasome inhibitor. Format: functional, cell-based. The method, boiled down: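 MCF-7 cells incubated 6 h with graded compound concentrations, with or without proteasome inhibitor MG132 (10 µM). Lysis in 1% SDS, 0.1 M Tris–HCl pH 7.0, 10% glycerol, then boiling 10 min. BCA protein assay, equal loading on SDS–PAGE, PVDF transfer, and Western blot detection of ERα.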
On the technique in general: A western blot detects proteins with antibodies after separation by electrophoresis.

Consider `CC/C(=C(\c1ccc(O)cc1)c1ccc(OCCNC)cc1)c1ccccc1`, for which the inhibition entry in the assay with MCF7 [1] was “inactive”.

For `CC/C(=C(\c1ccc(O)cc1)c1ccc(OCCNCCCCCCCCCCF)cc1)c1ccccc1`, in the assay with MCF7 [2], the inhibition result is “Dose-dependent effect”. In the assay with MCF7 [1], the inhibition result is “Active”. This compound yielded a 50% inhibitory concentration (IC50) at Estrogen receptor of 3.4 nM. Further, the inhibition result in the assay on MCF7 [3] is “inactive”.

Turning to `CCCCCCCCCCCCCCCCCCNCCOc1ccc(/C(=C(/CC)c2ccccc2)c2ccc(O)cc2)cc1`, the IC50 on Estrogen receptor is greater than 100000 nM.

Regarding `CCCCCCCCCCCCCCCCNCCOc1ccc(/C(=C(/CC)c2ccccc2)c2ccc(O)cc2)cc1`, in the assay with MCF7 [1], the inhibition entry was “inactive”. Moreover, at Estrogen receptor, the IC50 came out at 4.8 nM.

Take `CCCCCCCCCCCCNCCOc1ccc(/C(=C(/CC)c2ccccc2)c2ccc(O)cc2)cc1`: the IC50 on Estrogen receptor came to 14 nM.

As for `CC/C(=C(\c1ccc(O)cc1)c1ccc(OCCNCCCCCCCCCCO)cc1)c1ccccc1`, the inhibition entry with MCF7 [1] is “inactive”. The IC50 on Estrogen receptor was 210 nM.

In the case of `CCCCCCNCCOc1ccc(/C(=C(/CC)c2ccccc2)c2ccc(O)cc2)cc1`, the inhibition entry with MCF7 [1] was “inactive”. Further, on Estrogen receptor, the half-inhibitory concentration (IC50) is 151 nM.

Consider `CCC(=C(c1ccc(O)cc1)c1ccc(OCCN(C)C)cc1)c1ccccc1`, for which the inhibition entry in the assay with MCF7 [1] is “inactive”.

Regarding `CCCCCCCCNCCOc1ccc(/C(=C(/CC)c2ccccc2)c2ccc(O)cc2)cc1`, the inhibition entry in the assay on MCF7 [1] is “inactive”. For the same compound, the half-maximal inhibitory concentration (IC50) on Estrogen receptor came out at 53 nM.

For the compound `CCCCCCCCCCNCCOc1ccc(/C(=C(/CC)c2ccccc2)c2ccc(O)cc2)cc1`, the inhibition result with MCF7 [1] was “Active”. The compound also registered an IC50 on Estrogen receptor of 3.6 nM.

With `CCCCCCCCCCCCCCNCCOc1ccc(/C(=C(/CC)c2ccccc2)c2ccc(O)cc2)cc1`, in the assay on MCF7 [1], the inhibition result was “inactive”. Further, the IC50 at Estrogen receptor turned out to be 11 nM.

As usually defined, the IC50 is the concentration that inhibits the measured activity by half. A high value points to a need for much substance.
